From ChEMBL document CHEMBL1146002, “Substituted N-(2-aminophenyl)-benzamides, (E)-N-(2-aminophenyl)-acrylamides and their analogues: novel classes of histone deacetylase inhibitors” (Bioorg Med Chem Lett, 2006)
Active and inactive are the calls of the source. The calls are words filed in the database; no cut-off is given here.

Experiments:
[1] = target: Histone deacetylase 1 (Homo sapiens, UniProt Q13547); assay: Inhibition of human recombinant HDAC1
[2] = tested on: HCT-116; assay: Antiproliferative activity against human HCT116 cells by MTT assay; assay type: functional, cell-based
[3] = tested on: HCT-116; assay: Cell cycle arrest in human HCT116 cells at G2/M phase; assay type: functional, cell-based
Method in brief: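 HCT116 cells treated with compounds in 1% DMSO for 16 h, then harvested by trypsinization and fixed. DNA was stained with propidium iodide and analysed by flow cytometry. The (G2+M)/S ratio is the percentage of gated cells in G2/M divided by the percentage in S phase.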

[4] = tested on: HMEC; assay: Cytotoxicity against human HMEC cells; assay type: functional, cell-based
Method in brief: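 Cytotoxicity toward normal cells was measured as inhibition of proliferation of human normal mammary epithelial cells (HMEC), reported as IC50.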

[5] = target: Histone deacetylase (Homo sapiens) (UniProt Q13547+O15379+Q9UBN7+Q92769+Q9UQL6+Q8WUI4+Q9BY41+Q96DB2+P56524+Q9UKV0+Q969S8); assay: Inhibition of HDAC assessed as ability to induce histone acetylation in human T24 cells; assay type: functional, cell-based; details: T-24
Method in brief: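 T24 human bladder carcinoma cells treated at […] for 16 h. Histones acid-extracted, separated by SDS–PAGE and immunoblotted with antibodies specific for acetylated histone H4; total H4 also probed. Dose-dependence judged from blot.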

[6] = Half life in iv dosed rat; assay type: ADME, organism-based; details: in vivo
[7] = tested on: T-24; assay: Induction of p21 WAF1/Cip1 transcription in human T24 cells assessed by luciferase reporter gene activity; assay type: functional, cell-based
[8] = tested on: HCT-116; assay: Antitumor activity against human HCT116 cells xenografted in mouse at 50 mg/kg, ip; assay type: functional; details: HCT-116, ip, route intraperitoneal, read-out: TGI
Method in brief: (§1)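 Human tumour cells grown as xenografts in mice; compounds given daily by intraperitoneal injection. Antitumour activity is expressed as % tumour growth inhibition relative to vehicle-treated controls. Body weight was followed as the measure of gross toxicity.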

[9] = tested on: SW48; assay: Antitumor activity against human SW48 cells xenografted in mouse at 50 mg/kg, ip; assay type: functional; details: route intraperitoneal, read-out: TGI; method in brief: as §1
[10] = Bioavailability in rat; assay type: ADME, organism-based; details: in vivo

Histone deacetylase 1, sequence (Q13547 whole entry): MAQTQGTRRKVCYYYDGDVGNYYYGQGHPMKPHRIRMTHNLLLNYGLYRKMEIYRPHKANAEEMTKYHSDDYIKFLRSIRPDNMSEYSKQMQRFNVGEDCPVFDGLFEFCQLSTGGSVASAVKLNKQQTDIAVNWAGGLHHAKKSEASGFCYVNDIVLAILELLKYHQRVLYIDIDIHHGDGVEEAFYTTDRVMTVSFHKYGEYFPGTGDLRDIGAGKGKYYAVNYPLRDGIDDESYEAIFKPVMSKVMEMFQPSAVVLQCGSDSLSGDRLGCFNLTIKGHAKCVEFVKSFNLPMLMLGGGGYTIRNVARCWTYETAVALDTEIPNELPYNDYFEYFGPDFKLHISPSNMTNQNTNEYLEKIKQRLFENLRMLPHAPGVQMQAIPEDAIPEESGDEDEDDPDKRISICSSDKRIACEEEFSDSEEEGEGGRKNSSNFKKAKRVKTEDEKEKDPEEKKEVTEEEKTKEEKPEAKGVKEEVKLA

IC50 [1] [µM]	IC50 [2] [µM]	SMILES	further results
17	11	Nc1ccccc1NC(=O)/C=C/c1ccc(CNc2ccccc2)cc1	–
10	2	Nc1ccccc1NC(=O)/C=C/c1ccc(NCc2ccncc2)cc1	–
4	–	COc1ccc(NCc2ccc(/C=C/C(=O)Nc3ccccc3N)cc2)cc1	–
3	2	COc1cc(NCc2ccc(C(=O)Nc3ccccc3N)cc2)cc(OC)c1OC	–
4	15	Nc1ccccc1NC(=O)/C=C/c1ccc(NCc2ccc([N+](=O)[O-])cc2)cc1	–
2	1	COc1ccc(CNc2ccc(C(=O)Nc3ccccc3N)cc2)cc1	–
4	–	COc1ccc(CNc2ccc(/C=C/C(=O)Nc3ccccc3N)cc2)cc1	–
2	5	COc1ccc(NCc2ccc(/C=C/C(=O)Nc3ccccc3N)cc2)cc1OC	–
2	–	COc1ccc(CNc2ccc(/C=C/C(=O)Nc3ccccc3N)cn2)cc1	–
22	–	COc1ccccc1NCc1ccc(/C=C/C(=O)Nc2ccccc2N)cc1	–
5	50	Nc1ccccc1NC(=O)/C=C/c1ccc(NCc2ccc(OC(F)(F)F)cc2)cc1	–
3	2	COc1cc(CNc2ccc(C(=O)Nc3ccccc3N)cc2)cc(OC)c1OC	–
17	10	COc1cccc(NCc2ccc(/C=C/C(=O)Nc3ccccc3N)cc2)c1	–
4	–	COc1ccc(CNc2ccc(C(=O)Nc3ccccc3N)cc2)cc1OC	–
3	–	COc1ccc(CCNc2ccc(C(=O)Nc3ccccc3N)cn2)cc1	–
0.6	2	COc1ccc(NCc2ccc(C(=O)Nc3ccccc3N)cc2)cc1	–
4	–	COc1ccc(CNc2ccc(C(=O)Nc3ccccc3N)cn2)cc1	–

Continued, compound first:

SMILES	IC50 [1] [µM]	IC50 [2] [µM]	further results
Nc1ccccc1NC(=O)/C=C/c1ccc(NCCNc2ccccc2)nc1	2	5	–
Nc1ccccc1NC(=O)/C=C/c1ccc(NCCCc2ccccc2)nc1	3	2	–
Nc1ccccc1NC(=O)/C=C/c1ccc(NCc2ccc(F)cc2)nc1	5	2	–
CN(C)c1ccc(CNc2ccc(/C=C/C(=O)Nc3ccccc3N)cn2)cc1	4	3	–
COc1cc(CNc2ccc(C(=O)Nc3ccccc3N)cn2)cc(OC)c1OC	5	3	–
COc1ccc(NCc2ccc(C(=O)Nc3ccccc3N)cc2)cc1OC	–	–	Activity [3]: Active; IC50 [4]: 15 µM; Activity [5]: Dose-dependent effect; half-life [6]: 0.7 h; Activity [7]: Active; inhibition in vivo at 50 mg/kg [8]: 66%; inhibition in vivo at 50 mg/kg [9]: 66%
COc1cc(CNc2ccc(/C=C/C(=O)Nc3ccccc3N)cn2)cc(OC)c1OC	4	–	–
Nc1ccccc1NC(=O)/C=C/c1ccc(NCc2ccccc2)nc1	3	–	–
COc1cc(NCc2ccc(/C=C/C(=O)Nc3ccccc3N)cn2)cc(OC)c1OC	3	–	–
Nc1ccccc1NC(=O)/C=C/c1ccc(NCc2ccc(OC(F)(F)F)cc2)nc1	2	4	–
Nc1ccccc1NC(=O)/C=C/c1ccc(NCc2ccncc2)nc1	4	7	–
COc1cc(N(C)Cc2ccc(/C=C/C(=O)Nc3ccccc3N)cc2)cc(OC)c1OC	3	5	–
COc1cc(NCc2ccc(/C=C/C(=O)Nc3ccccc3N)cc2)cc(OC)c1OC	2	–	Activity [3]: Active; IC50 [4]: 39 µM; Activity [5]: Dose-dependent effect; half-life [6]: 1.8 h; bioavailability [10]: 65%; Activity [7]: Active
